APP transl inh = inhibitors of APP translation via 5'UTR reporter, primary screen, APP 5'UTR luciferase, SH-SY5Y cells; AID 1285, 2008; inhibition, % at 2 µM; 190,000 compounds, 0.82% hits; SH-SY5Y APP 5'UTR-luciferase reporter, luminescence;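 active means inhibition above a set limit, derived from the sample mean plus 3 SD, cut at about 45% in these data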
IEC-6 tox = cytotoxicity in IEC-6 intestinal epithelial cells, primary screen, cytotoxicity control for KLF5 inhibitor project, cell-based, luminescence; IEC-6 cytotoxicity, luminescence viability; inhibition, % at 5 µM; 290,000 compounds, 0.78% hits; AID 1825, 2009; in the data active means inhibition above about 22%
BaF3 tox = parental Ba/F3 cell viability inhibition, counter-screen for JAK2V617F inhibitor project, murine pro-B, CellTiter-Glo luminescence; CellTiter-Glo ATP luminescence; inhibition, % at 5.6 µM; 220,000 compounds, 1.1% hits; AID 1486, 2009;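 active means inhibition above a per-campaign cutoff, the mean inhibition of all tested compounds plus 3 SD, cut at about 27% in these data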
MT stabilizer = microtubule stabilizers in HeLa cells, primary screen, imaging, high-content imaging | AID 2205, 2009 | 200,000 compounds, 0.83% hits | HeLa tubulin immunostaining HCS, 24 h; share of cells brighter than vehicle mean+2SD | % tubulin-high responders, % at 10 µM;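 active means plate Z-score above 3 for both tubulin-high and condensed-nucleus cell shares, with cell loss under 80%, at 10 µM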;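 further: anti alpha tubulin signal scored within the nucleus-defined area of each cell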
b-catenin transl = modulators of beta-catenin nuclear translocation, primary screen, imaging, HeLa cells, immunofluorescence, high-content; nuclear translocation activity, % at 5 µM; 190,000 compounds, 0.3% hits;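 active means nuclear translocation activity above 50% at 5 µM, with a well cell count of 50 or more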;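 further: per-cell ratio of nuclear to cytoplasmic median beta-catenin stain intensity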
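Test system: human HeLa cells, endogenous beta-catenin. Times: 24 h compound exposure, 37°C. Measured by: beta-catenin immunofluorescence imaging with DAPI.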
Ba/F3 V617F tox = reduced viability of JAK2V617F-dependent Ba/F3 cells, primary screen, JAK2V617F inhibitor project, cell-based, Ba/F3 EpoR-JAK2V617F, luminescence; ATP luminescence; inhibition, % at 5.6 µM; 220,000 compounds, 1.1% hits; AID 1446, 2008;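 active means inhibition above the campaign mean plus 3 SD over all tested compounds, cut at about 24% in these data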;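 further: cytokine-independent growth of Ba/F3 cells driven by EpoR plus mutant JAK2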
BaF3 parental 2 = parental Ba/F3 cell viability inhibition, counter-screen for JAK2V617F inhibitor project, murine pro-B, CellTiter-Glo luminescence. shares compounds with Ba/F3 V617F tox. cells kept alive by added IL-3. inhibition, % at 5.6 µM. 580 compounds, 31% hits;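 active means cell growth inhibition above the hit limit set in the earlier mutant JAK2 cell screen, cut at about 27% in these data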
JAK2V617F conf = viability loss in Ba/F3 EpoR-JAK2V617F cells, confirmation, JAK2V617F inhibitor project, cell-based, luminescence, triplicate. shares compounds with Ba/F3 V617F tox. CellTiter-Glo luminescence. inhibition, % at 5.6 µM. 580 compounds, 66% hits;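 active means mean inhibition above the hit cutoff derived in the earlier primary screen, cut at about 25% in these data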;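 further: higher means lower luminescence from reduced cell ATP and viability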
Each line names hits and unclear results; the compound was inactive in the other large screens (follow-up assays come after a bar, where shown). Shown are actives, neighbours in structure and some others; about 2.2% of the full set was active somewhere.

COc1ccc(C)cc1NS(=O)(=O)c1ccc2c(c1)N(C)CCO2	none (no result: APP transl inh, BaF3 tox, MT stabilizer, b-catenin transl, Ba/F3 V617F tox)
COCCNC(=S)NNC(=O)c1cc(C2CC2)nc2ccccc12	none (no result: APP transl inh, BaF3 tox, MT stabilizer, b-catenin transl, Ba/F3 V617F tox)
O=C(CSc1nc(-c2ccco2)cc(C(F)(F)F)n1)Nc1ccccc1C(F)(F)F	none
OC[C@@H](O)[C@H](O)C(/C=N/Nc1ccccc1)=N\Nc1ccccc1	none (no result: APP transl inh, MT stabilizer)
O=C(O)/C=C\C(=O)Nc1ccccc1C#Cc1ccccc1	none
Cc1ccc(C(=O)c2c(C)oc3c2C(=O)C(=O)c2ccccc2-3)cc1	Ba/F3 V617F tox 27 | BaF3 parental 2 inactive | JAK2V617F conf 33
COc1ccc(-n2nnnc2SCC(=O)c2ccc(O)c(O)c2)cc1	Ba/F3 V617F tox 52.3 | BaF3 parental 2 inactive | JAK2V617F conf 79.2
Cc1cc(NC(=O)CSc2nc(-c3ccco3)cc(C(F)(F)F)n2)no1	IEC-6 tox 45.6, MT stabilizer 39.1, Ba/F3 V617F tox 60.7 | BaF3 parental 2 48.4 | JAK2V617F conf 90.5
CC(c1ccco1)N(C(=O)c1cccc(Br)c1)c1ccccn1 (centres undefined)	none (no result: APP transl inh, BaF3 tox, MT stabilizer, b-catenin transl, Ba/F3 V617F tox)
CCCOc1ccc(Cc2nc(N)nc(N)n2)cc1	Ba/F3 V617F tox 39.8 | BaF3 parental 2 inactive | JAK2V617F conf inactive
Cc1cc(-c2ccc(C(C)C)c(S(=O)(=O)N3CCC(C)CC3)c2)on1	none (no result: APP transl inh, BaF3 tox, MT stabilizer, b-catenin transl, Ba/F3 V617F tox)
Cc1cc(NC(=O)c2cc(-c3ccc(C)c(C)c3)nc3ccccc23)no1	Ba/F3 V617F tox 63 (no result: b-catenin transl) | BaF3 parental 2 inactive | JAK2V617F conf inactive
Cc1nc([N+](=O)[O-])c(Sc2nc3ccccc3n2C)n1Cc1ccccc1	Ba/F3 V617F tox 28.2 | BaF3 parental 2 inactive | JAK2V617F conf 91.5
Cc1ccc(C(=O)N2CCN3C(=O)c4ccccc4C23c2ccc(Cl)cc2)cc1 (centres undefined)	Ba/F3 V617F tox 28 | BaF3 parental 2 inactive | JAK2V617F conf 36
O=S(=O)(CCSc1nc2ccccc2s1)c1nc2ccccc2s1	MT stabilizer 10.9, Ba/F3 V617F tox 40.4 | BaF3 parental 2 35.6 | JAK2V617F conf 99.9
Cc1cc(NC(=O)c2sc(Nc3ccc(F)cc3)nc2N)no1	Ba/F3 V617F tox 97.7 | BaF3 parental 2 64.7 | JAK2V617F conf 98.8
COc1cc(N2C(=O)C=CC2=O)c(OC)cc1Cl	Ba/F3 V617F tox 32 (no result: APP transl inh, MT stabilizer) | BaF3 parental 2 inactive | JAK2V617F conf inactive
Cc1ccc2nc(Cl)c(/C=N/n3c(C)nnc3C)cc2c1	none
CCN(CC)S(=O)(=O)c1cccc(C(=O)N[C@H](C(=O)Nc2nc3ccc(F)cc3s2)C(C)C)c1	Ba/F3 V617F tox 66 | BaF3 parental 2 inactive | JAK2V617F conf inactive
C=CCNC(=S)NNC(=O)c1cccn(Cc2ccc(Cl)cc2Cl)c1=O	Ba/F3 V617F tox 29.5 | BaF3 parental 2 inactive | JAK2V617F conf inactive
COc1ccc(C2CC(C)=C(C#N)S(=O)(=O)C2C#N)cc1 (centres undefined)	none (no result: APP transl inh, MT stabilizer)
O=c1cnn([C@@H]2O[C@H](CO)[C@@H](O)[C@H]2O)c(=O)[nH]1	Ba/F3 V617F tox 36 (no result: b-catenin transl) | BaF3 parental 2 inactive | JAK2V617F conf 68
CCC(C)(C)NC(=O)CN(C(=O)CCC(=O)Nc1nccs1)c1ccc2c(c1)OCCO2	none (no result: APP transl inh, BaF3 tox, MT stabilizer, b-catenin transl, Ba/F3 V617F tox)
COc1ccc(NC(=S)N2CCN(c3ncccn3)CC2)cc1	none
O=C(NCCCCCCNC(=O)c1ccc(Br)s1)c1ccc(Br)s1	Ba/F3 V617F tox 37.1 | BaF3 parental 2 inactive | JAK2V617F conf inactive
CCOC(=O)C(=NC1CCCCC1)NNc1cccc(C(F)(F)F)c1	Ba/F3 V617F tox 36.4 | BaF3 parental 2 inactive | JAK2V617F conf inactive
CCn1c(CNC(=O)c2cccnc2)cc2ccccc21	none (no result: APP transl inh, BaF3 tox, MT stabilizer, b-catenin transl, Ba/F3 V617F tox)
Cc1ccc(NC(=O)C2=C(c3ccccc3)S(=O)(=O)CCS2(=O)=O)cc1	APP transl inh 93, Ba/F3 V617F tox 71 | BaF3 parental 2 40 | JAK2V617F conf 99
Cc1nc2cc(-c3ccccc3)sc2c(=O)n1N	Ba/F3 V617F tox 25 | BaF3 parental 2 48 | JAK2V617F conf 37
O=C(Nc1c(C(=O)N2CCN(c3ccccn3)CC2)oc2ccccc12)c1cccc([N+](=O)[O-])c1	none (no result: APP transl inh, BaF3 tox, MT stabilizer, b-catenin transl, Ba/F3 V617F tox)
Cc1cccc(OCC(O)Cn2c(=N)n(Cc3ccccc3)c3ccccc32)c1 (centres undefined)	Ba/F3 V617F tox 25.8 (no result: APP transl inh, MT stabilizer) | BaF3 parental 2 inactive | JAK2V617F conf 31.7
COc1cc(C(=O)OCC(C)=O)ccc1OCc1c(C)noc1C	MT stabilizer 31, Ba/F3 V617F tox 39 | BaF3 parental 2 inactive | JAK2V617F conf 26
O=C(CCl)NC(=O)NC12CC3CC(CC(C3)C1)C2	Ba/F3 V617F tox 43 | BaF3 parental 2 inactive | JAK2V617F conf 93
O=CN(c1ccccc1)c1ccc2ccccc2c1	none
COCCNC(=O)CN(C(=O)c1ccc(N2CCCC2)nc1)c1ccccc1	Ba/F3 V617F tox 64 | BaF3 parental 2 inactive | JAK2V617F conf inactive
CC(=O)Nc1cccc(NC(=O)Nc2cccc(Cl)c2C)c1	none
Fc1ccccc1SCc1nnc(-c2ccccc2Br)o1	none
COC(=O)C(CC(=O)c1cccc(OC)c1)c1ccc(F)cc1 (centres undefined)	none
COc1ccc(N(CC(=O)NCc2ccccc2OC)S(=O)(=O)c2ccccc2)cc1	none (no result: APP transl inh, BaF3 tox, MT stabilizer, b-catenin transl, Ba/F3 V617F tox)
O=C(Nc1ccccc1C(=O)O)c1ccc(Br)o1	Ba/F3 V617F tox 24 | BaF3 parental 2 inactive | JAK2V617F conf inactive
COc1ccccc1NC(=O)/C(=C/c1cccc([N+](=O)[O-])c1)c1ccccc1	none
O=C(Nc1ccc(Cl)cc1)/C(=C/c1cccc(O)c1)c1nc2ccccc2s1	Ba/F3 V617F tox 68 | BaF3 parental 2 inactive | JAK2V617F conf 98
O=C1C2C3C=CC(C3)C2C(=O)N1c1ccc2c(c1)OCO2 (centres undefined)	Ba/F3 V617F tox 57.5 | BaF3 parental 2 inactive | JAK2V617F conf inactive
COC(=O)COc1cccc2c(=O)n(CC(=O)N3CCCCC3)ccc12	none (no result: APP transl inh, MT stabilizer)
COc1ccc(-c2nc3ccccc3n2Cc2ccccc2)cc1	none (no result: b-catenin transl)
COc1ccccc1-c1nnc(Sc2nc([N+](=O)[O-])nn2C)o1	Ba/F3 V617F tox 60 (no result: APP transl inh) | BaF3 parental 2 inactive | JAK2V617F conf 87

Bioassay records: PubChem, several laboratories
